Experimental data: ChEMBL document CHEMBL1146084, “Discovery of orally efficacious melanin-concentrating hormone receptor-1 antagonists as antiobesity agents. Synthesis, SAR, and biological evaluation of bicyclo[3.1.0]hexyl ureas” (J Med Chem, 2006)
Active and inactive are the calls of the source. The calls are words filed in the database; no cut-off is given here.

Experiments:
[1] = (§1) AUC (0-24h) in rat at 10 mg/kg, po; assay type: ADME, organism-based, Plasma; parameters: time < 24 hr, dose 10 mg/kg, route oral; conditions: plasma
[2] = Ratio of drug level in brain against plasma in rat after 6 hrs at 10 mg/kg, po; assay type: ADME, organism-based; parameters: dose 10 mg/kg, route oral
[3] = biological target: Melanin-concentrating hormone receptor 1 (Mus musculus) (UniProt Q8JZL2); test: Receptor occupancy ex vivo by displacement of [125I]S36057 binding from MCHR1 in C57BL/6N mouse brain after 6 hrs at 30 mg/kg, po; assay type: functional, organism-based; parameters: dose 30 mg/kg
How it was run: (§2)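 Male C57Bl/6NCrl:BR mice given vehicle (HPβCD) or compound orally; killed by CO2 at 6 or 24 h post-dose (chronic studies: 24 h after last daily dose, n = 3/group). 16 µm frozen caudate putamen sections incubated 30 min at room temperature with 700 pM [125I]-S36057 in MCH-R1 binding buffer; 1 µM MCH defines nonspecific binding. Phosphorimager quantitation; % inhibition versus vehicle.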

Mus musculus [4] = test: Reduction of food intake in orally dosed C57BL/6N DIO mouse after 24 hrs at 30 mg/kg relative to control; assay type: functional; conditions: for Food intake (% of vehicle control): route oral
How it was run: (§3)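 Male C57Bl/6NCrl:BR mice made obese on a 45%-fat diet, individually housed, 12 h light/dark, 22 °C; acclimated to oral 20% hydroxypropyl-β-cyclodextrin vehicle for 2-3 days. Single oral 30 mg/kg dose in 20% HPβCD; food intake weighed to 0.01 g at 2, 6 and 24 h, expressed as % of vehicle ± SEM.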

[5] = biological target: T1, Melanin-concentrating hormone receptor 1 (Homo sapiens, UniProt Q99705); test: Displacement of [125I]MCH from human MCHR1 expressed in CHO cell; assay type: cell-based
[6] = biological target: T1, Melanin-concentrating hormone receptor 1; test: Inhibition of MCH-mediated calcium influx in CHO cells expressing human MCHR1 by FLIPR assay; assay type: functional, cell-based
How it was run: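 After two washes, treated with vehicle (buffer, 2% DMSO) or compound, then stimulated with 30 nM MCH; intracellular Ca²⁺ change read by FLIPR.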

[7] = (§4) AUC (0-6h) in rat at 10 mg/kg, po; assay type: ADME, organism-based, Plasma; parameters: time < 6 hr, dose 10 mg/kg, route oral; conditions: plasma
Mus musculus [8] = test: Reduction of food intake in orally dosed C57BL/6N DIO mouse after 2 hrs at 30 mg/kg relative to control; assay type: functional; parameters: Activity: scale not given: the % may be the effect or the level left; conditions: route oral; how it was run: as §3
Mus musculus [9] = test: Reduction of food intake in orally dosed C57BL/6N DIO mouse after 6 hrs at 30 mg/kg relative to control; assay type: functional; conditions: route oral; how it was run: as §3
Rattus norvegicus [10] = test: as §4; assay type: ADME, organism-based, Plasma; parameters: time < 6 hr, dose 10 mg/kg, route oral; conditions: in vivo, 6 h
Mus musculus [11] = test: Reduction of cumulative food intake in C57BL/6N DIO mouse relative to control after 5 days at 30 mg/kg, po; assay type: functional
How it was run: (§5)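 DIO male C57Bl/6NCrl:BR mice (45%-fat diet, individually housed), acclimated to vehicle dosing, given compound orally once daily in 20% HPβCD for 5 or 28 days, n = 11/group. Body weight (to 0.1 g) and food intake from preweighed 3-3.5 g pellets (to 0.01 g) recorded daily; cumulative intake and % weight change at endpoint versus vehicle, ± SEM.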

Mus musculus [12] = test: Change in body weight of C57BL/6N DIO mouse relative to control after 5 days at 10 mg/kg, po; assay type: functional; how it was run: as §5
Mus musculus [13] = test: Change in body weight of C57BL/6N DIO mouse relative to control after 5 days at 30 mg/kg, po; assay type: functional; how it was run: as §5
Mus musculus [14] = test: Reduction of cumulative food intake in C57BL/6N DIO mouse relative to control after 28 days at 10 mg/kg, po; assay type: functional; how it was run: as §5
Mus musculus [15] = test: Reduction of cumulative food intake in C57BL/6N DIO mouse relative to control after 28 days at 30 mg/kg, po; assay type: functional; how it was run: as §5
Mus musculus [16] = test: Change in body weight of C57BL/6N DIO mouse relative to control after 28 days at 10 mg/kg, po; assay type: functional; how it was run: as §5
Mus musculus [17] = test: Change in body weight of C57BL/6N DIO mouse relative to control after 28 days at 30 mg/kg, po; assay type: functional; how it was run: as §5
Rattus norvegicus [18] = test: as §1; assay type: ADME, organism-based, Plasma; parameters: time < 24 hr, dose 10 mg/kg, route oral; conditions: in vivo, 24 h
[19] = biological target: Melanin-concentrating hormone receptor 1 (Mus musculus) (UniProt Q8JZL2); test: Receptor occupancy ex vivo by displacement of [125I]S36057 binding from MCHR1 in C57BL/6N mouse brain after 24 hrs at 30 mg/kg, po; assay type: functional, organism-based; parameters: dose 30 mg/kg; how it was run: as §2
[20] = Half life in rat at 10 mg/kg, iv; assay type: ADME, organism-based; parameters: dose 10 mg/kg, route intravenous; conditions: in vivo
Rattus norvegicus [21] = test: Volume of distribution in rat at 10 mg/kg, iv or po; assay type: ADME, organism-based; parameters: dose 10 mg/kg, route oral; conditions: in vivo
Rattus norvegicus [22] = test: Bioavailability in rat at 10 mg/kg, iv or po; assay type: ADME, organism-based; conditions: in vivo
Mus musculus [23] = test: Reduction of cumulative food intake in C57BL/6N DIO mouse relative to control after 5 days at 10 mg/kg, po; assay type: functional; how it was run: as §5
[24] = biological target: Melanin-concentrating hormone receptor 1 (Mus musculus) (UniProt Q8JZL2); conditions: C57BL/6N, Brain, 10 mg/kg

T1 sequence (Q99705 whole entry): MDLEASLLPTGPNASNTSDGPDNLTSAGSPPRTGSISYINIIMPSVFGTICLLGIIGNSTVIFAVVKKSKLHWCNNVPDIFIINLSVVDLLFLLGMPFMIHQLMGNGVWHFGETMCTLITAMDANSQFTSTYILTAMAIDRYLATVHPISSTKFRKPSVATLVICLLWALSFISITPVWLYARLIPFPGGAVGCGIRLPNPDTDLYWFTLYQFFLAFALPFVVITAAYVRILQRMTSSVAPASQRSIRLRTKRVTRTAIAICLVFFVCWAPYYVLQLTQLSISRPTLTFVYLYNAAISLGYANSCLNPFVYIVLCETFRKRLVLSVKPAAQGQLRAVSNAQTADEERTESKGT
Melanin-concentrating hormone receptor 1 (Mus musculus), sequence (Q8JZL2 whole entry): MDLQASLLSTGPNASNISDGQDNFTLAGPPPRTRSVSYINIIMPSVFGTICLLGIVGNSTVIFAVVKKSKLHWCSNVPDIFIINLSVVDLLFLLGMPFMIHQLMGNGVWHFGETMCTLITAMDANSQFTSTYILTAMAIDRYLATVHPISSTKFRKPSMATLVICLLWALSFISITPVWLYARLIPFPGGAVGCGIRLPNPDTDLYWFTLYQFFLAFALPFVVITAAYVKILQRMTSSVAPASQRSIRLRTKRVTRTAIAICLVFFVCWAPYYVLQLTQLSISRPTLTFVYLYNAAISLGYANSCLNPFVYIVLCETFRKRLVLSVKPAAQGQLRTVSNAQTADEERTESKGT

`N#Cc1cccc([C@]23CC[C@@H](N(CCN4CC[C@@H](O)C4)C(=O)Nc4ccc(F)c(Cl)c4)C[C@H]2C3)c1` gave an AUC(0-t) at 24 h [1] of 14 µM·h, a Kp at 6 h [2] of 0.7 and an Activity [3] of 58%. The Activity (Mus musculus [4]) was “inactive”.

Compound `N#Cc1cccc([C@]23CC[C@@H](N(CCN4CC[C@H](O)C4)C(=O)Nc4ccc(F)c(C(F)(F)F)c4)C[C@H]2C3)c1` has a Ki [5] of 15.1 nM, a Kb [6] of 11 nM and an AUC(0-t) at 24 h [1] of 16.4 µM·h. For the same compound, the Kp at 6 h [2] was 1.1, the Activity [3] was 73% and the Activity (Mus musculus [4]) was “Active”.

With `N#Cc1cccc([C@]23CC[C@@H](N(CCN4CC[C@@H](O)C4)C(=O)Nc4ccc(F)c(C(F)(F)F)c4)[C@H]2C3)c1` the AUC(0-t) at 6 h [7] was 2.19 µg·h/mL, the Activity [3] was 81% and the “Food intake (% of vehicle control)” value (Mus musculus [4]) was 80.8%. The “Food intake (% of vehicle)” value (Mus musculus [8]) was 65.7% and the “Food intake (% of vehicle control)” value (Mus musculus [9]) was 68.2%.

`CN1CCN(CCCN(C(=O)Nc2ccc(F)c(C(F)(F)F)c2)[C@@H]2CC[C@]3(c4ccc(C#N)cc4)C[C@H]23)CC1` (relative stereo) showed an AUC (Rattus norvegicus [10]) of 0.642 µg·h/mL, an Activity (Mus musculus [11]) of 11.7 g and an Activity (Mus musculus [12]) of -2.26%. The Activity (Mus musculus [13]) was -6.04%, the Activity (Mus musculus [14]) was 87 g and the Activity (Mus musculus [15]) was 79.4 g. The Activity (Mus musculus [16]) was -1.48%, the Activity (Mus musculus [17]) was -9.83% and the Ki [5] was 2.7 nM. It also gave a Kb [6] of 1.9 nM, an AUC (Rattus norvegicus [18]) of 3.9 µM·h and an Activity [3] of 99%. The “Food intake (% of vehicle control)” value (Mus musculus [4]) was 78.1%, the Activity [19] was 58% and the “Food intake (% of vehicle)” value (Mus musculus [8]) was 77.3%. For the same compound, the “Food intake (% of vehicle control)” value (Mus musculus [9]) was 76%, the half-life [20] was 4 h and the Vdss (Rattus norvegicus [21]) was 5.6 L/kg. The F (Rattus norvegicus [22]) was 27%, the Activity (Mus musculus [23]) was 14.9 g and the inhibition [24] was > 65%.

With `N#Cc1cccc([C@]23CC[C@@H](N(CCCCN4CCOCC4)C(=O)Nc4ccc(F)c(C(F)(F)F)c4)[C@H]2C3)c1` (relative stereo) the AUC(0-t) at 6 h [7] was 0.45 µg·h/mL, the Ki [5] was 2.5 nM and the Activity [3] was 64%. The “Food intake (% of vehicle control)” value (Mus musculus [4]) was 94.1%, the “Food intake (% of vehicle)” value (Mus musculus [8]) was 88% and the “Food intake (% of vehicle control)” value (Mus musculus [9]) was 83.4%.

For `CN1CCN(CCCCN(C(=O)Nc2ccc(F)c(C(F)(F)F)c2)[C@@H]2CC[C@]3(c4cccc(C#N)c4)C[C@H]23)CC1` (relative stereo), the AUC(0-t) at 6 h [7] was 1.68 µg·h/mL, the Activity [3] was 85% and the “Food intake (% of vehicle control)” value (Mus musculus [4]) was 89.1%. For the same compound, the “Food intake (% of vehicle)” value (Mus musculus [8]) was 81.1% and the “Food intake (% of vehicle control)” value (Mus musculus [9]) was 81.6%.

In the case of `N#Cc1cccc([C@]23CC[C@@H](N(CCCCN4CCCCC4)C(=O)Nc4ccc(F)c(C(F)(F)F)c4)[C@H]2C3)c1` (relative stereo), the AUC(0-t) at 6 h [7] is reported as 1.16 µg·h/mL, the Activity [3] is reported as 72% and the “Food intake (% of vehicle control)” value (Mus musculus [4]) is reported as 102%. For the same compound, the “Food intake (% of vehicle)” value (Mus musculus [8]) was 92% and the “Food intake (% of vehicle control)” value (Mus musculus [9]) was 101.1%.

With `CN1CCN(CCCN(C(=O)Nc2ccc(F)c(Cl)c2)[C@@H]2CC[C@]3(c4ccc(OC(F)(F)F)cc4)C[C@H]23)CC1` (relative stereo) the AUC(0-t) at 6 h [7] was 0.578 µg·h/mL, the Activity [3] was 96% and the “Food intake (% of vehicle control)” value (Mus musculus [4]) was 85.9%. The Activity [19] was 15%, the Activity (Mus musculus [8]) was 86.2% and the “Food intake (% of vehicle control)” value (Mus musculus [9]) was 80.5%.

`N#Cc1cccc([C@]23CC[C@@H](N(CCN4CC[C@@H](O)C4)C(=O)Nc4ccc(F)c(Cl)c4)[C@H]2C3)c1` (stereo in doubt; (+)-23c) gave an AUC (Rattus norvegicus [10]) of 0.585 µg·h/mL and a Ki [5] of 13 nM.

`N#Cc1cccc([C@]23CC[C@@H](N(CCN4CC[C@@H](O)C4)C(=O)Nc4ccc(F)c(Cl)c4)[C@H]2C3)c1` (stereo in doubt; (-)-23d) gave an AUC (Rattus norvegicus [10]) of 2.404 µg·h/mL.
